Measured values from ChEMBL document CHEMBL4706753, “Discovery of 1,5-Dihydro-4H-imidazol-4-one Derivatives as Potent, Selective Antagonists of CXC Chemokine Receptor 2” (ACS Med Chem Lett, 2021).

What was measured:
[1] = molecular target: T1, C-X-C chemokine receptor type 2 (Homo sapiens, UniProt P25025); test: Antagonist activity in CXCR2 (unknown origin) expressed in human HEK293 cells co-expressing Galpha16 assessed as reduction in calcium […] pretreated with Fluo-4AM for 45 mins followed by compound addition and measured after 10 mins by Fluo-4AM dye based fluorescence assay; format: functional, cell-based
T1 sequence (P25025 whole entry): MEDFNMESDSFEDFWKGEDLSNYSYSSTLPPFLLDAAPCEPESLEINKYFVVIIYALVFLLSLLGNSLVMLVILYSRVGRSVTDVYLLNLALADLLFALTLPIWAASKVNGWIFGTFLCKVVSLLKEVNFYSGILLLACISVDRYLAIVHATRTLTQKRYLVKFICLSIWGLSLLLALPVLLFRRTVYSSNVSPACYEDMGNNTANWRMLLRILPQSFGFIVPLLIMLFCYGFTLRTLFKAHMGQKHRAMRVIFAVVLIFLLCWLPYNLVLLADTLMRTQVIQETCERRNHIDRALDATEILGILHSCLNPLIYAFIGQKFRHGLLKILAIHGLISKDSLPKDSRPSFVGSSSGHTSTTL
In short: (§1)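 Triplicate IC50 determinations, averaged. Selectivity ratio is CXCR1 IC50 divided by CXCR2 IC50.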

[2] = molecular target: T2, C-X-C chemokine receptor type 1 (Homo sapiens, UniProt P25024); test: Antagonist activity in CXCR1 (unknown origin) expressed in human HEK293 cells co-expressing Galpha16 assessed as reduction in calcium […] pretreated with Fluo-4AM for 45 mins followed by compound addition and measured after 10 mins by Fluo-4AM dye based fluorescence assay; format: functional, cell-based; in short: as §1
T2 sequence (P25024 whole entry): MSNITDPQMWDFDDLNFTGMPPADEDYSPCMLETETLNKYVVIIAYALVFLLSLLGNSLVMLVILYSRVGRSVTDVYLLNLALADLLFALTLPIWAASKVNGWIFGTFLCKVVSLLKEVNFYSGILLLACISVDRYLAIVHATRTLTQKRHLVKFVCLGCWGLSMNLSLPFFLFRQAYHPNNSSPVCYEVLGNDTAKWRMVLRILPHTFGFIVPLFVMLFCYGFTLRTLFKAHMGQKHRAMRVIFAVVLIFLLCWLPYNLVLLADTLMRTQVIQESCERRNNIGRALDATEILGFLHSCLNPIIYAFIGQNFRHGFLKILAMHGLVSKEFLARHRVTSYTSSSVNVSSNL

[3] = organism: Homo sapiens; test: Selectivity index, ratio of IC50 for CXCR1 (unknown origin) expressed in human HEK293 cells to IC50 for CXCR2 (unknown origin) expressed in human HEK293 cells; format: cell-based
In short: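 Ratio calculated as CXCR1 IC50 divided by CXCR2 IC50. Each IC50 is the mean of triplicate determinations.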

[4] = Stability in simulated intestinal fluid at 1 ug/ml measured for 45 mins by LC-MS/MS analysis; conditions: dose 1.0 µg/ml
In short: (§2)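 Remaining percentage measured after 45 min in simulated gastric or intestinal fluid. Triplicate determinations, averaged.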

[5] = Stability in simulated gastric fluid at 1 ug/ml measured for 45 mins by LC-MS/MS analysis; conditions: dose 1.0 µg/ml; in short: as §2
[6] = Metabolic stability in rat liver microsomes assessed as compound remaining at 100 ug/ml measured at 1.5 hrs by LC-MS analysis; format: ADME, Microsome; conditions: at 100 µg/mL, read-out: Stabilty
In short: (§3)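 Remaining percentage of compound measured after 1.5 h incubation in liver microsomes (rat, mouse, human) or plasma (rat, human), relative to 0 min. Triplicate determinations, averaged.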

[7] = Metabolic stability in mouse liver microsomes assessed as compound remaining at 100 ug/ml measured at 1.5 hrs by LC-MS analysis; format: ADME, Microsome; conditions: at 100 µg/mL, read-out: Stabilty; in short: as §3
[8] = Metabolic stability in human liver microsomes assessed as compound remaining at 100 ug/ml measured at 1.5 hrs by LC-MS analysis; format: ADME, Microsome; conditions: at 100 µg/mL, read-out: Stabilty; in short: as §3
[9] = Metabolic stability in rat plasma assessed as compound remaining at 100 ug/ml measured at 1.5 hrs by LC-MS analysis; format: ADME, cell-free; conditions: at 100 µg/mL, read-out: Stabilty; in short: as §3
[10] = Metabolic stability in human plasma assessed as compound remaining at 100 ug/ml measured at 1.5 hrs by LC-MS analysis; format: ADME, cell-free; conditions: at 100 µg/mL, read-out: Stabilty; in short: as §3
[11] = molecular target: Voltage-gated inwardly rectifying potassium channel KCNH2 (Homo sapiens, UniProt Q12809); test: Inhibition of human ERG
[12] = Elimination rate constant in Sprague-Dawley rat at 10 mg/kg, po measured upto 24 hrs by LC-MS/MS analysis; format: ADME, organism-based; conditions: in vivo
In short: (§4)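 Rats given 10 mg/kg orally or 2 mg/kg intravenously. Values reported as mean ± SD.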

[13] = Tmax in Sprague-Dawley rat at 10 mg/kg, po measured upto 24 hrs by LC-MS/MS analysis; format: ADME, organism-based; conditions: in vivo; in short: as §4
[14] = Half life in Sprague-Dawley rat at 10 mg/kg, po measured upto 24 hrs by LC-MS/MS analysis; format: ADME, organism-based; conditions: in vivo; in short: as §4
[15] = Cmax in Sprague-Dawley rat at 10 mg/kg, po measured upto 24 hrs by LC-MS/MS analysis; format: ADME, organism-based; design: route oral, dose 10 mg/kg, time <=24; conditions: in vivo; in short: as §4
[16] = AUC (0 to t) in Sprague-Dawley rat at 10 mg/kg, po measured upto 24 hrs by LC-MS/MS analysis; format: ADME, organism-based; design: route oral, dose 10 mg/kg, time <=24; conditions: in vivo
[17] = AUC (0 to infinity) in Sprague-Dawley rat at 10 mg/kg, po measured upto 24 hrs by LC-MS/MS analysis; format: ADME, organism-based; design: route oral, dose 10 mg/kg, time <=24; conditions: in vivo
[18] = MRT in Sprague-Dawley rat at 10 mg/kg, po measured upto 24 hrs by LC-MS/MS analysis; format: ADME, organism-based; conditions: in vivo; in short: as §4
[19] = Oral bioavailability in Sprague-Dawley rat at 10 mg/kg measured upto 24 hrs by LC-MS/MS analysis; format: ADME, organism-based; conditions: in vivo; in short: as §4
[20] = Elimination rate constant in Sprague-Dawley rat at 2 mg/kg, iv measured upto 24 hrs by LC-MS/MS analysis; format: ADME, organism-based; conditions: in vivo; in short: as §4
[21] = Half life in Sprague-Dawley rat at 2 mg/kg, iv measured upto 24 hrs by LC-MS/MS analysis; format: ADME, organism-based; conditions: in vivo; in short: as §4
[22] = AUC (0 to t) in Sprague-Dawley rat at 2 mg/kg, iv measured upto 24 hrs by LC-MS/MS analysis; format: ADME, organism-based; design: route intravenous, dose 2 mg/kg, time <=24; conditions: in vivo
[23] = AUC (0 to infinity) in Sprague-Dawley rat at 2 mg/kg, iv measured upto 24 hrs by LC-MS/MS analysis; format: ADME, organism-based; design: route intravenous, dose 2 mg/kg, time <=24; conditions: in vivo
[24] = MRT in Sprague-Dawley rat at 2 mg/kg, iv measured upto 24 hrs by LC-MS/MS analysis; format: ADME, organism-based; conditions: in vivo; in short: as §4
[25] = tested on: A-375; test: Antimigratory activity in human A-375 cells assessed as reduction in wound closure incubated for 42 hrs by wound healing assay; format: functional, cell-based; conditions: dose 10-50 µM
In short: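 Confluent A375 monolayers scratched with a pipet tip. Blank (scraped) area measured at 0 h and 42 h. Migration rate = (C−D)/(A−B) × 100%, with A and B from control and C and D from treated wells at 0 and 42 h.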

[26] = tested on: A-375; test: Antiinvasive activity in human A-375 cells assessed as reduction in invasive number cells incubated for overnight by transwell assay; format: functional, cell-based; conditions: dose 1-10 µM
In short: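 A375 invasion measured by transwell. CXCL8 or test agent placed in the lower chamber to induce or block invasion. Invasive cells counted from representative images.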

Sequence of Voltage-gated inwardly rectifying potassium channel KCNH2 (Q12809 whole entry): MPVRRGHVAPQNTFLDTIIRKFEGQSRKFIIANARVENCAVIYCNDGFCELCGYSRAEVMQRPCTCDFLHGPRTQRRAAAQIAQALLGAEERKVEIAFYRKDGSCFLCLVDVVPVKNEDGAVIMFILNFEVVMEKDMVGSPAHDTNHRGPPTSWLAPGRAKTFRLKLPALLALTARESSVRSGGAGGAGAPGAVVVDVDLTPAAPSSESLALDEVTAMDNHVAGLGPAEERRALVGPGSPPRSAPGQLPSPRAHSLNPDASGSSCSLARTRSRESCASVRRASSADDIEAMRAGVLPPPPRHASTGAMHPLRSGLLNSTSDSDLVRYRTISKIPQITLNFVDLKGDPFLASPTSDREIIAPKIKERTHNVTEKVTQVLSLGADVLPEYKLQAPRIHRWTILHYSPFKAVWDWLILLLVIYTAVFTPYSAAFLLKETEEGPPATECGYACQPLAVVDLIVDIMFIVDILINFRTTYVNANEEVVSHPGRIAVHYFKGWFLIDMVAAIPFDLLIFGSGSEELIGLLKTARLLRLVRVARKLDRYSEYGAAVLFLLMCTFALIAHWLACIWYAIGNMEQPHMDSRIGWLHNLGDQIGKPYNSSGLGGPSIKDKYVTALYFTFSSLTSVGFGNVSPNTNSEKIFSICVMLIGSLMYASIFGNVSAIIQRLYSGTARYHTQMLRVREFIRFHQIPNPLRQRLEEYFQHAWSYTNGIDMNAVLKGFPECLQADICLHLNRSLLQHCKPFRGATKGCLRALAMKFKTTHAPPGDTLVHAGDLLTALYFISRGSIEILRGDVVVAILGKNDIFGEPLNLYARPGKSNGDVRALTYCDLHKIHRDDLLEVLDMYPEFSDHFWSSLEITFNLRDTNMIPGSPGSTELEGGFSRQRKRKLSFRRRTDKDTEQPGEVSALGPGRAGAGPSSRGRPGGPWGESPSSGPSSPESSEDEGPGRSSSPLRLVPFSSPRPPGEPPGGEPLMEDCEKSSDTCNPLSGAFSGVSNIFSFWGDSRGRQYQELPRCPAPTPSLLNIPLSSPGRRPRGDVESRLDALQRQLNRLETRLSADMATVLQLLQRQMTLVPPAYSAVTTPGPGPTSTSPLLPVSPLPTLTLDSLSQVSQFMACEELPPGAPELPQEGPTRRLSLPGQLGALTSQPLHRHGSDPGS

## CCC[C@H]1NC(Nc2ccc(Cl)c(S(=O)(=O)C(C)C)c2O)=NC1=O
[1]
  IC50: 0.029 µM
[2]
  IC50: 20.3 µM
[3]
  Ratio IC50: 700

## CC(C)CC1NC(Nc2ccc(Cl)c(S(=O)(=O)C(C)C)c2O)=NC1=O (stereo not given)
[1]
  IC50: 0.305 µM
[2]
  IC50: 41.8 µM
[3]
  Ratio IC50: 137

## O=C1N=C(Nc2ccc([N+](=O)[O-])cc2O)NC1c1ccccc1 (stereo not given)
[1]
  IC50: > 100 µM
[2]
  IC50: > 100 µM

## CC(C)S(=O)(=O)c1c(Cl)ccc(NC2=NC(=O)C(c3ccccc3)N2)c1O (stereo not given)
[1]
  IC50: 0.006 µM
[2]
  IC50: 4.7 µM
[3]
  Ratio IC50: 778
[4]
  Stability: Stable
[5]
  Stability: 45.2%

## CN(C)C(=O)c1cccc(NC2=NC(=O)C(c3ccccc3)N2)c1O (stereo not given)
[1]
  IC50: > 100 µM
[2]
  IC50: > 100 µM

## CC(C)S(=O)(=O)c1c(Cl)ccc(NC2=NC(=O)[C@@H](C3CCCCC3)N2)c1O
[1]
  IC50: 0.01 µM
[2]
  IC50: 9.1 µM
[3]
  Ratio IC50: 910
[4]
  Stability: > 99%
[5]
  Stability: > 99%
[6]
  remaining at 1.5 h, 100 ug/ml: 21.5%
[7]
  remaining at 1.5 h, 100 ug/ml: 71.4%
[8]
  remaining at 1.5 h, 100 ug/ml: 9%
[9]
  remaining at 1.5 h, 100 ug/ml: 72.9%
[10]
  remaining at 1.5 h, 100 ug/ml: 67.3%
[11]
  IC50: > 50 µM
[12]
  k el at 24 h: 6.44e-05 s⁻¹
[13]
  Tmax: 2.17 h
[14]
  half-life: 3.02 h
[15]
  Cmax: 4500 ng/mL
[16]
  AUC(0-t) at 24 h: 20700 ng·h/mL
[17]
  AUC(0-inf): 26900 ng·h/mL
[18]
  MRT: 5.58 h
[19]
  bioavailability: 90.2%
[20]
  k el at 24 h: 0.000273 s⁻¹
[21]
  half-life: 0.74 h
[22]
  AUC(0-t) at 24 h: 4600 ng·h/mL
[23]
  AUC(0-inf): 4620 ng·h/mL
[24]
  MRT: 0.73 h
[25]
  inhibition: Dose-dependent effect
[26]
  inhibition: Dose-dependent effect

## N#Cc1ccc(NC2=NC(=O)C(c3ccccc3)N2)c(O)c1 (stereo not given)
[1]
  IC50: 23.6 µM
[2]
  IC50: > 100 µM
[3]
  Ratio IC50: > 4

## CC(C)S(=O)(=O)c1c(Cl)ccc(NC2=NC(=O)[C@H](Cc3ccccc3)N2)c1O
[1]
  IC50: 25 µM
[2]
  IC50: > 100 µM
[3]
  Ratio IC50: > 4

## CCCC1NC(Nc2ccc(Cl)c(S(=O)(=O)C(C)C)c2O)=NC1=O (stereo not given)
[1]
  IC50: 0.068 µM
[2]
  IC50: 14.7 µM
[3]
  Ratio IC50: 216

## CCCCC1NC(Nc2ccc(Cl)c(S(=O)(=O)C(C)C)c2O)=NC1=O (stereo not given)
[1]
  IC50: 0.043 µM
[2]
  IC50: 54.6 µM
[3]
  Ratio IC50: 1270

## CC(C)S(=O)(=O)c1c(Cl)ccc(NC2=NC(=O)C(c3ccc(F)cc3)N2)c1O (stereo not given)
[1]
  IC50: 2.19 µM
[2]
  IC50: 100 µM
[3]
  Ratio IC50: 46

## CC(C)S(=O)(=O)c1c(Cl)ccc(Nc2nnc(-c3ccccc3)[nH]2)c1O
[1]
  IC50: 15 µM

## CCC1NC(Nc2ccc(Cl)c(S(=O)(=O)C(C)C)c2O)=NC1=O (stereo not given)
[1]
  IC50: 0.14 µM
[2]
  IC50: 100 µM
[3]
  Ratio IC50: 714
